Data as given in ChEMBL document CHEMBL3400126, “Benzo-fused lactams from a diversity-oriented synthesis (DOS) library as inhibitors of scavenger receptor BI (SR-BI)-mediated lipid uptake” (Bioorg Med Chem Lett, 2015).

What was measured:
[1] = biological target: T1, Scavenger receptor class B member 1 (Mus musculus, UniProt Q61009); assay: Inhibition of mouse SR-B1 overexpressed in CHO cells assessed as inhibition of transfer of the fluorescent lipid DiI from HDL particles to cells after 3 hrs; type: cell-based
T1 sequence (Q61009 whole entry): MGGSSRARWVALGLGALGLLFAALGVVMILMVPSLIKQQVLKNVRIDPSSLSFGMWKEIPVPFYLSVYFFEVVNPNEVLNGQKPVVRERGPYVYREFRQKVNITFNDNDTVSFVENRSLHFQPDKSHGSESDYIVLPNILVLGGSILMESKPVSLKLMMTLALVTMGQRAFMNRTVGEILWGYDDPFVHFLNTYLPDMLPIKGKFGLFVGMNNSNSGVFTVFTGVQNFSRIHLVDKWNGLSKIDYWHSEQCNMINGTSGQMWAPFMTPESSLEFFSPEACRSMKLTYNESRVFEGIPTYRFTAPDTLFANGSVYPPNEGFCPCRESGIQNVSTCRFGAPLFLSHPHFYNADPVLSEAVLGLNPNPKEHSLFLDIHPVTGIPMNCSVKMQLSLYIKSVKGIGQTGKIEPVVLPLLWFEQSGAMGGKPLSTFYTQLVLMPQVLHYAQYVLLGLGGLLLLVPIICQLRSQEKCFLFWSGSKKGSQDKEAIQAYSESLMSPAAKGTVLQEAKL
Summary of the method: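 Primary assay: uptake of fluorescent lipid DiI from DiI-labeled HDL particles into IdlA[mSR-BI] cells, i.e. CHO cells overexpressing mouse SR-BI. Read-out is cell-associated DiI fluorescence. Compounds that quenched DiI-HDL fluorescence in a dose-dependent manner were excluded by counterscreen. 1 μM BLT-1 served as positive control.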

[2] = test system: CHO; assay: Cytotoxicity against CHO cells after 24 hrs by CellTiterGlo assay; type: cell-based, Cricetulus griseus; conditions: chinese hamster
Summary of the method: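 IdlA[mSR-BI] cells (CHO overexpressing mouse SR-BI) incubated with compound for 24 h; cellular ATP levels read by CellTiter-Glo luminescence.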

| IC50 [1] | Compound | Activity [2] |
| --- | --- | --- |
| 9900 nM | C[C@@H]1CN([C@H](C)CO)C(=O)c2cc(NC(=O)Cc3cn(C)c4ccccc34)ccc2O[C@H]1CN(C)S(C)(=O)=O | Non-toxic |
| > 25000 nM | C[C@@H]1CN([C@H](C)CO)C(=O)c2cc(NC(=O)CCCN(C)C)ccc2O[C@H]1CN(C)S(=O)(=O)c1ccc(Cl)cc1 | Non-toxic |
| 890 nM | C[C@@H]1CN([C@H](C)CO)C(=O)c2cc(NC(=O)Cc3cn(C)c4ccccc34)ccc2O[C@H]1CN(C)Cc1ccc2c(c1)OCO2 | Non-toxic |
| > 25000 nM | C[C@H](CO)N1C[C@H](C)[C@H](CN(C)S(=O)(=O)c2ccc(Cl)cc2)Oc2ccc(NC(=O)Cc3cn(C)c4ccccc34)cc2C1=O | Non-toxic |
| 650 nM | C[C@@H]1CN([C@H](C)CO)C(=O)c2cc(NC(=O)Cc3cn(C)c4ccccc34)ccc2O[C@H]1CN(C)Cc1ccc(C(F)(F)F)cc1 | Non-toxic |
| 4900 nM | C[C@@H]1CN([C@H](C)CO)C(=O)c2cc(NC(=O)Cc3cn(C)c4ccccc34)ccc2O[C@H]1CN(C)C(=O)Nc1ccccc1 | Non-toxic |
| 12300 nM | C[C@H]1CN([C@@H](C)CO)C(=O)c2cc(NC(=O)Cc3cn(C)c4ccccc34)ccc2O[C@H]1CN(C)S(=O)(=O)c1ccc(Cl)cc1 | Non-toxic |
| > 25000 nM | C[C@@H]1CN([C@H](C)CO)C(=O)c2cc(NC(=O)Cc3cn(C)c4ccccc34)ccc2O[C@H]1CN(C)Cc1ccc(Cl)c(Cl)c1 | Non-toxic |
| 2000 nM | COc1ccc(S(=O)(=O)N(C)C[C@@H]2Oc3ccc(NC(=O)Cc4cn(C)c5ccccc45)cc3C(=O)N([C@H](C)CO)C[C@H]2C)cc1 | Non-toxic |
| 18000 nM | C[C@@H]1CN([C@H](C)CO)C(=O)c2cc(NC(=O)Cc3cn(C)c4ccccc34)ccc2O[C@H]1CN(C)C | Non-toxic |
| 17400 nM | C[C@H]1CN([C@@H](C)CO)C(=O)c2cc(NC(=O)Cc3cn(C)c4ccccc34)ccc2O[C@@H]1CN(C)S(=O)(=O)c1ccc(Cl)cc1 | Non-toxic |
| 3200 nM | C[C@@H]1CN([C@H](C)CO)C(=O)c2cc(NS(=O)(=O)c3ccccc3)ccc2O[C@H]1CN(C)S(=O)(=O)c1ccc(Cl)cc1 | Non-toxic |
| 910 nM | C[C@@H]1CN([C@@H](C)CO)C(=O)c2cc(NC(=O)Cc3cn(C)c4ccccc34)ccc2O[C@H]1CN(C)S(=O)(=O)c1ccc(Cl)cc1 | Non-toxic |
| 10000 nM | C[C@@H]1CN([C@@H](C)CO)C(=O)c2cc(NC(=O)Cc3cn(C)c4ccccc34)ccc2O[C@@H]1CN(C)S(=O)(=O)c1ccc(Cl)cc1 | Non-toxic |
| 220 nM | C[C@@H]1CN([C@H](C)CO)C(=O)c2cc(NC(=O)Cc3cn(C)c4ccccc34)ccc2O[C@H]1CN(C)S(=O)(=O)c1ccccc1 | Non-toxic |
| > 25000 nM | C[C@@H]1CN([C@H](C)CN)C(=O)c2cc(NC(=O)Cc3cn(C)c4ccccc34)ccc2O[C@H]1CN(C)S(=O)(=O)c1ccc(Cl)cc1 | Non-toxic |
| 2600 nM | COc1ccc(CN(C)C[C@@H]2Oc3ccc(NC(=O)Cc4cn(C)c5ccccc45)cc3C(=O)N([C@H](C)CO)C[C@H]2C)cc1 | Non-toxic |
| 1600 nM | C[C@@H]1CN([C@H](C)CO)C(=O)c2cc(NC(=O)Cc3cn(C)c4ccccc34)ccc2O[C@H]1CN(C)Cc1ccccc1 | Non-toxic |
| 2400 nM | C[C@@H]1CN([C@H](C)CO)C(=O)c2cc(NC(=O)Cc3cn(C)c4ccccc34)ccc2O[C@H]1CN(C)S(=O)(=O)c1cccs1 | Non-toxic |
| 560 nM | C[C@@H]1CN([C@H](C)CO)C(=O)c2cc(NC(=O)Cc3cn(C)c4ccccc34)ccc2O[C@H]1CN(C)S(=O)(=O)c1ccc(F)cc1 | Non-toxic |
| > 25000 nM | CNC[C@@H]1Oc2ccc(NC(=O)Cc3cn(C)c4ccccc34)cc2C(=O)N([C@H](C)CO)C[C@H]1C | Non-toxic |
| > 25000 nM | C[C@@H]1CN([C@H](C)CN(C)C)C(=O)c2cc(NC(=O)Cc3cn(C)c4ccccc34)ccc2O[C@H]1CN(C)S(=O)(=O)c1ccc(Cl)cc1 | Non-toxic |
| 92 nM | C[C@@H]1CN([C@H](C)CO)C(=O)c2cc(NC(=O)Nc3ccc(F)cc3)ccc2O[C@H]1CN(C)S(=O)(=O)c1ccc(Cl)cc1 | Non-toxic |
| > 25000 nM | C[C@@H]1CN([C@H](C)CO)C(=O)c2cc(NC(=O)Nc3ccccc3)ccc2O[C@H]1CN(C)S(=O)(=O)c1ccc(Cl)cc1 | Non-toxic |
| 300 nM | COc1ccc(NC(=O)Nc2ccc3c(c2)C(=O)N([C@H](C)CO)C[C@@H](C)[C@H](CN(C)S(=O)(=O)c2ccc(Cl)cc2)O3)cc1 | Non-toxic |
| 1300 nM | C[C@@H]1CN([C@H](C)CO)C(=O)c2cc(NC(=O)Cc3cn(C)c4ccccc34)ccc2O[C@H]1CN(C)Cc1ccncc1 | Non-toxic |

The remaining lines, values behind:

| Compound | IC50 [1] | Activity [2] |
| --- | --- | --- |
| COC[C@@H](C)N1C[C@@H](C)[C@H](CN(C)S(=O)(=O)c2ccc(Cl)cc2)Oc2ccc(NC(=O)NC(C)C)cc2C1=O | 8000 nM | Non-toxic |
| C[C@@H]1CN([C@H](C)CO)C(=O)c2cc(NC(=O)CCC(F)(F)F)ccc2O[C@H]1CN(C)S(=O)(=O)c1ccc(Cl)cc1 | 260 nM | Non-toxic |
| C[C@@H]1CN([C@H](C)CO)C(=O)c2cc(NC(=O)C3CCCCC3)ccc2O[C@H]1CN(C)S(=O)(=O)c1ccccc1Cl | 180 nM | Non-toxic |
| C[C@@H]1CN([C@H](C)CO)C(=O)c2cc(NC(=O)C3CCCCC3)ccc2O[C@H]1CN(C)S(=O)(=O)c1cccc(Cl)c1 |  | Non-toxic |
| CC(C)NC(=O)Nc1ccc2c(c1)C(=O)N(C(C)C)C[C@@H](C)[C@H](CN(C)S(=O)(=O)c1ccc(Cl)cc1)O2 | 9900 nM | Non-toxic |
| C[C@@H]1CN([C@H](C)CO)C(=O)c2cc(NC(=O)Cc3cn(C)c4ccccc34)ccc2O[C@H]1CN(C)C(=O)NC1CCCCC1 | 9200 nM | Non-toxic |
| C[C@@H]1CN([C@H](C)CO)C(=O)c2cc(NC(=O)C3CC3)ccc2O[C@H]1CN(C)S(=O)(=O)c1ccc(Cl)cc1 | 2100 nM | Non-toxic |
| C[C@@H]1CN([C@H](C)CO)C(=O)c2cc(NC(=O)Cn3cnnn3)ccc2O[C@H]1CN(C)S(=O)(=O)c1ccc(Cl)cc1 | 10000 nM | Non-toxic |
| C[C@@H]1CN([C@H](C)CO)C(=O)c2cc(NS(=O)(=O)c3ccc(F)cc3)ccc2O[C@H]1CN(C)S(=O)(=O)c1ccc(Cl)cc1 | 14000 nM | Non-toxic |
| C[C@@H]1CN([C@H](C)CO)C(=O)c2cc(NC(=O)C3CCCCC3)ccc2O[C@H]1CN(C)S(=O)(=O)c1ccc(Cl)cc1 | 54 nM | Non-toxic |
| C[C@@H]1CN([C@H](C)CO)C(=O)c2cc(NS(C)(=O)=O)ccc2O[C@H]1CN(C)S(=O)(=O)c1ccc(Cl)cc1 | 1600 nM | Non-toxic |
| C[C@@H]1CN([C@H](C)CO)C(=O)c2cc(NC(=O)C3CCOCC3)ccc2O[C@H]1CN(C)S(=O)(=O)c1ccc(Cl)cc1 | > 25000 nM | Non-toxic |
| C[C@@H]1CN([C@H](C)CO)C(=O)c2cc(NC(=O)CCN3CCOCC3)ccc2O[C@H]1CN(C)S(=O)(=O)c1ccc(Cl)cc1 | 5000 nM | Non-toxic |
| C[C@@H]1CN([C@H](C)CO)C(=O)c2cc(NC(=O)NC3CCCCC3)ccc2O[C@H]1CN(C)S(=O)(=O)c1ccc(Cl)cc1 | 350 nM | Non-toxic |
| Cc1noc(C)c1NC(=O)Nc1ccc2c(c1)C(=O)N([C@H](C)CO)C[C@@H](C)[C@H](CN(C)S(=O)(=O)c1ccc(Cl)cc1)O2 | 7100 nM | Non-toxic |
| CC(C)NC(=O)Nc1cccc2c1O[C@@H](CN(C)S(=O)(=O)c1ccc(Cl)cc1)[C@H](C)CN([C@H](C)CO)C2=O | > 25000 nM | Non-toxic |
| Cc1noc(C)c1S(=O)(=O)Nc1ccc2c(c1)C(=O)N([C@H](C)CO)C[C@@H](C)[C@H](CN(C)S(=O)(=O)c1ccc(Cl)cc1)O2 | 190 nM | Non-toxic |
| C[C@@H]1CN([C@H](C)CO)C(=O)c2cc(NC(=O)Cc3cn(C)c4ccccc34)ccc2O[C@@H]1CN(C)S(=O)(=O)c1ccc(Cl)cc1 |  | Non-toxic |
| C[C@@H]1CN([C@H](C)CO)C(=O)c2cc(N(C)C)ccc2O[C@H]1CN(C)S(=O)(=O)c1ccc(Cl)cc1 | 630 nM | Non-toxic |
| C[C@@H]1CN([C@H](C)CO)C(=O)c2cc(NC(=O)C3CCCCC3)ccc2O[C@H]1CN(C)C(=O)c1ccc(Cl)cc1 | > 25000 nM | Non-toxic |
| C[C@@H]1CN([C@H](C)CO)C(=O)c2cc(NC(=O)Cc3cn(C)c4ccccc34)ccc2O[C@H]1CN(C)CC1CCCCC1 | 9200 nM | Non-toxic |
